Measured values taken from ChEMBL document CHEMBL3808334, “Synthesis and in vitro evaluation of novel triazine analogues as anticancer agents and their interaction studies with bovine serum albumin” (Eur J Med Chem, 2016).

Experiments:
Assay type in all cases: functional
[1] = tested on: ACHN; assay: Growth inhibition of human ACHN cells assessed as cell growth at 10^-7 M incubated for 48 hrs by sulforhodamine B assay; conditions: read-out: Activity
In short: (§1)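 Five-dose assay: five concentrations from 10-fold or ½-log serial dilutions. Cells are plated at 5,000–40,000 per well according to doubling time, grown 24 h, then exposed 48 h at 37 °C, 5% CO₂. Fixed with cold 50% TCA (final addition) for 60 min at 4 °C and stained with 0.4% SRB in 1% acetic acid. Bound dye is solubilized in 10 mM Tris base and read at 515 nm. GI₅₀ is where [(Ti−Tz)/(C−Tz)]×100 = 50, with a time-zero plate as Tz.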

[2] = Growth inhibition of human SF268 cells incubated for 48 hrs by sulforhodamine B assay; conditions: SF-268, 48 h
In short: (§2)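 Cells were plated at 5,000–40,000 per well according to doubling time and preincubated 24 h at 37 °C in 5% CO2; time-zero plates were then TCA-fixed. Five concentrations (10-fold or ½-log dilutions, DMSO stock) were incubated 48 h. Cells were TCA-fixed, stained with 0.4% SRB and read at 515 nm. GI50 was taken where [(Ti−Tz)/(C−Tz)]×100 = 50.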

[3] = Growth inhibition of human SW620 cells assessed as cell growth at 10^-8 M incubated for 48 hrs by sulforhodamine B assay; conditions: SW-620, 48 h, read-out: Activity
[4] = Growth inhibition of human OVCAR3 cells assessed as cell growth at 10^-4 M incubated for 48 hrs by sulforhodamine B assay; conditions: OVCAR-3, 48 h, read-out: Activity
[5] = Growth inhibition of human OVCAR5 cells assessed as cell growth at 10 uM incubated for 48 hrs by sulforhodamine B assay; conditions: OVCAR-5, 48 h, read-out: Activity
[6] = tested on: NCI/ADR-RES; assay: Growth inhibition of human NCI/ADR-RES cells assessed as cell growth at 10 uM incubated for 48 hrs by sulforhodamine B assay; conditions: read-out: Activity
[7] = tested on: NCI-H322M; assay: Growth inhibition of human NCI-H322M cells assessed as cell growth at 10^-4 M incubated for 48 hrs by sulforhodamine B assay; conditions: read-out: Activity
[8] = Growth inhibition of human Hs 578T cells assessed as cell growth at 10^-7 M incubated for 48 hrs by sulforhodamine B assay; conditions: read-out: Activity
[9] = Growth inhibition of human OVCAR8 cells assessed as cell growth at 10^-8 M incubated for 48 hrs by sulforhodamine B assay; conditions: OVCAR-8, 48 h, read-out: Activity
[10] = Growth inhibition of human LOXIMVI cells assessed as cell growth at 10^-6 M incubated for 48 hrs by sulforhodamine B assay; conditions: LOX IMVI, read-out: Activity
[11] = tested on: 786-0; assay: Growth inhibition of human 786-0 cells assessed as cell growth at 10^-5 M incubated for 48 hrs by sulforhodamine B assay; conditions: 786-0, 48 h, read-out: Activity; in short: as §1
[12] = Growth inhibition of human SNB75 cells assessed as cell growth at 10^-8 M incubated for 48 hrs by sulforhodamine B assay; conditions: SNB-75, 48 h, read-out: Activity
[13] = Growth inhibition of human OVCAR5 cells assessed as cell growth at 10^-5 M incubated for 48 hrs by sulforhodamine B assay; conditions: OVCAR-5, 48 h, read-out: Activity
[14] = tested on: T47D; assay: Growth inhibition of human T47D cells incubated for 48 hrs by sulforhodamine B assay; in short: as §2
[15] = tested on: KM12; assay: Growth inhibition of human KM12 cells assessed as cell growth at 10 uM incubated for 48 hrs by sulforhodamine B assay; conditions: KM12, 48 h, read-out: Activity
[16] = Growth inhibition of human BT549 cells assessed as cell growth at 10^-7 M incubated for 48 hrs by sulforhodamine B assay; conditions: BT-549, 48 h, read-out: Activity; in short: as §1
[17] = tested on: EKVX; assay: Growth inhibition of human EKVX cells assessed as cell growth at 10^-5 M incubated for 48 hrs by sulforhodamine B assay; conditions: read-out: Activity
In short: (§3)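 Cells seeded at 5,000–40,000/well according to doubling time and preincubated 24 h at 37 °C, 5% CO2. Time-zero plates were TCA-fixed. DMSO concentrate was diluted in medium with 50 µg/ml gentamicin to give five concentrations (10-fold or ½ log steps), then exposed 48 h. Cells were TCA-fixed, stained with 0.4% SRB and read at 515 nm. Percent growth was taken against time-zero and control; GI50, TGI and LC50 derived.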

[18] = Growth inhibition of human HCT116 cells incubated for 48 hrs by sulforhodamine B assay; conditions: HCT-116, 48 h; in short: as §3
[19] = tested on: CCRF-CEM; assay: Growth inhibition of human CCRF-CEM cells assessed as cell growth at 10 uM incubated for 48 hrs by sulforhodamine B assay; conditions: read-out: Activity
In short: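 One-dose screen at 10 µM final. Cells are plated at 5,000–40,000 per well according to doubling time and preincubated 24 h at 37 °C, 5% CO₂. Compound (DMSO stock diluted in medium with 50 µg/ml gentamicin) is then added for 48 h. Growth percent is read by sulforhodamine B staining, absorbance at 515 nm.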

[20] = tested on: 786-0; assay: Growth inhibition of human 786-0 cells assessed as cell growth at 10^-8 M incubated for 48 hrs by sulforhodamine B assay; conditions: 786-0, 48 h, read-out: Activity; in short: as §1
[21] = Growth inhibition of human SKOV3 cells assessed as cell growth at 10^-7 M incubated for 48 hrs by sulforhodamine B assay; conditions: SK-OV-3, 48 h, read-out: Activity
[22] = Growth inhibition of human HL-60(TB) cells incubated for 48 hrs by sulforhodamine B assay; conditions: HL-60, 48 h
In short: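 Five-concentration, 48 h SRB screen (10-fold or ½-log dilutions from a 400× DMSO concentrate; 24 h preincubation at 37 °C, 5% CO₂; time-zero plate; A515). GI50 was solved from (Ti−Tz)/(C−Tz)×100 = 50. TGI was taken where Ti = Tz, and LC50 from (Ti−Tz)/[…].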

[23] = tested on: T47D; assay: Growth inhibition of human T47D cells assessed as cell growth at 10^-8 M incubated for 48 hrs by sulforhodamine B assay; conditions: read-out: Activity
[24] = Growth inhibition of human LOXIMVI cells assessed as cell growth at 10^-4 M incubated for 48 hrs by sulforhodamine B assay; conditions: LOX IMVI, read-out: Activity
[25] = Growth inhibition of human HCC2998 cells assessed as cell growth at 10^-7 M incubated for 48 hrs by sulforhodamine B assay; conditions: HCC 2998, 48 h, read-out: Activity; in short: as §3
[26] = read-out: LC50 (the source's name)
[27] = read-out: pLC50 (the source's name) (converted)

Fc1ccc(-c2nc(Nc3ccc(-c4nc5ccccc5[nH]4)cc3)nc(N3CCOCC3)n2)cc1
growth at 0.1 µM [1]: 95%
GI50 ([2]; read-out: GI50): 2.82 µM
CC50 [2, 26]: > 100 µM
TGI ([2]; read-out: TGI): 26.5 µM
GI50 ([2]; read-out: pGI50 (converted)): 2.82 µM
CC50 [2, 27]: > 100 µM
TGI ([2]; read-out: pTGI (converted)): 26.3 µM
growth at 0.01 µM [3]: 97%
growth at 100 µM [4]: -45%
growth at 10 µM [5]: 66.3%
growth at 10 µM [6]: 34.2%
growth at 100 µM [7]: 9%
growth at 0.1 µM [8]: 93%
growth at 0.01 µM [9]: 101%
growth at 1 µM [10]: 91%
growth at 10 µM [11]: -70%
growth at 0.01 µM [12]: 86%
growth at 10 µM [13]: -5%
GI50 ([14]; read-out: GI50): 1.88 µM
TGI ([14]; read-out: TGI): 4.32 µM
GI50 ([14]; read-out: pGI50 (converted)): 1.86 µM
TGI ([14]; read-out: pTGI (converted)): 4.37 µM
growth at 10 µM [15]: 12.4%
growth at 0.1 µM [16]: 97%
growth at 10 µM [17]: 3%
GI50 ([18]; read-out: GI50): 1.9 µM
CC50 [18, 26]: 6.56 µM
TGI ([18]; read-out: TGI): 3.53 µM
GI50 ([18]; read-out: pGI50 (converted)): 1.91 µM
CC50 [18, 27]: 6.61 µM
TGI ([18]; read-out: pTGI (converted)): 3.55 µM
growth at 10 µM [19]: -1.84%
growth at 0.01 µM [20]: 100%
growth at 0.1 µM [21]: 98%
GI50 ([22]; read-out: GI50): 1.94 µM
LC50 ([22]; read-out: LC50): > 100 µM
TGI ([22]; read-out: TGI): 5.67 µM
GI50 ([22]; read-out: pGI50 (converted)): 1.95 µM
LC50 ([22]; read-out: pLC50 (converted)): > 100 µM
TGI ([22]; read-out: pTGI (converted)): 5.62 µM
growth at 0.01 µM [23]: 101%
growth at 100 µM [24]: -49%
growth at 0.1 µM [25]: 95%

c1ccc2[nH]c(-c3ccc(Nc4nc(N5CCCCC5)nc(N5CCOCC5)n4)cc3)nc2c1
growth at 0.1 µM [1]: 95%
GI50 ([2]; read-out: GI50): 3.21 µM
CC50 [2, 26]: > 100 µM
TGI ([2]; read-out: TGI): 20.1 µM
GI50 ([2]; read-out: pGI50 (converted)): 3.24 µM
CC50 [2, 27]: > 100 µM
TGI ([2]; read-out: pTGI (converted)): 20 µM
growth at 0.01 µM [3]: 97%
growth at 100 µM [4]: -49%
growth at 10 µM [5]: 73.9%
growth at 10 µM [6]: 45.6%
growth at 100 µM [7]: 10%
growth at 0.1 µM [8]: 94%
growth at 0.01 µM [9]: 96%
growth at 1 µM [10]: 89%
growth at 10 µM [11]: -78%
growth at 0.01 µM [12]: 75%
growth at 10 µM [13]: 16%
GI50 ([14]; read-out: GI50): 1.96 µM
CC50 [14, 26]: > 100 µM
TGI ([14]; read-out: TGI): 4.58 µM
GI50 ([14]; read-out: pGI50 (converted)): 1.95 µM
CC50 [14, 27]: > 100 µM
TGI ([14]; read-out: pTGI (converted)): 4.57 µM
growth at 10 µM [15]: 14.3%
growth at 0.1 µM [16]: 95%
growth at 10 µM [17]: 5%
GI50 ([18]; read-out: GI50): 1.91 µM
CC50 [18, 26]: 7.88 µM
TGI ([18]; read-out: TGI): 3.87 µM
GI50 ([18]; read-out: pGI50 (converted)): 1.91 µM
CC50 [18, 27]: 7.94 µM
TGI ([18]; read-out: pTGI (converted)): 3.89 µM
growth at 10 µM [19]: 8.74%
growth at 0.01 µM [20]: 99%
growth at 0.1 µM [21]: 101%
GI50 ([22]; read-out: GI50): 2.42 µM
LC50 ([22]; read-out: LC50): > 100 µM
TGI ([22]; read-out: TGI): 5.8 µM
GI50 ([22]; read-out: pGI50 (converted)): 2.4 µM
LC50 ([22]; read-out: pLC50 (converted)): > 100 µM
TGI ([22]; read-out: pTGI (converted)): 5.75 µM
growth at 0.01 µM [23]: 93%
growth at 100 µM [24]: -65%
growth at 0.1 µM [25]: 105%
